Structures are written as SMILES.

Common to all, as to assay type: functional
Holding throughout (set-up): scale not given: the % may be the effect or the level left

Experiment [1] deals with Rattus norvegicus. The experiment is described as follows: Hypolipidemic activity in COBBS-CD rat assessed as reduction in serum sterol level at 0.01% administered with chow diet after 5 days relative to control. The method, boiled down: (§1)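 Male COBBS-CD rats, four per treated group and eight per control group. The compound was mixed into ground rat chow at 0.1, 0.03 or 0.01% w/w (about 100, 30 and 10 mg/kg). Control chow received only the mixing solvent (methanol-chloroform 1:3 v/v). Food and water were ad libitum for 5 days, then rats were decapitated and blood collected. Serum sterols were measured by an automated method and expressed relative to controls; ± values are SD.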

Experiment [2] concerns Rattus norvegicus. The experiment is described as follows: Hypolipidemic activity in COBBS-CD rat assessed as reduction in serum sterol level at 0.1% administered with chow diet after 5 days relative to control. The gist of the method: as §1
The test system of experiment [3] is Rattus norvegicus. The experiment is described as follows: Hypolipidemic activity in COBBS-CD rat assessed as reduction in serum sterol level at 0.03% administered with chow diet after 5 days relative to control. The gist of the method:
as §1

Experiment [4] relates to Rattus norvegicus. Nature of the experiment: Hypolipidemic activity in COBBS-CD rat assessed as reduction in serum triglyceride level at 0.01% administered with chow diet after 5 days relative to control. The gist of the method:
(§2)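 The compound was given in ground chow at 0.1, 0.03 or 0.01% w/w (about 100, 30 and 10 mg/kg) to male COBBS-CD rats (n=4; solvent-chow controls n=8) for 5 days ad libitum. Rats were killed by decapitation and blood collected. Serum triglycerides were assayed by an automated method and compared with controls; ± values are SD.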

In experiment [5] the test system is Rattus norvegicus. The experiment is described as follows: Hypolipidemic activity in COBBS-CD rat assessed as reduction in serum triglyceride level at 0.03% administered with chow diet after 5 days relative to control. The gist of the method:
as §2

Experiment [6] concerns Rattus norvegicus. The experiment is described as follows: Hypolipidemic activity in COBBS-CD rat assessed as reduction in serum triglyceride level at 0.1% administered with chow diet after 5 days relative to control. The gist of the method:
as §2

Experiment [7] deals with Rattus norvegicus. Nature of the experiment: Hypolipidemic activity in COBBS-CD rat assessed as reduction in serum triglyceride level at 0.3% administered with chow diet after 5 days relative to control.
The subject of experiment [8] is Rattus norvegicus. Nature of the experiment: Hypolipidemic activity in COBBS-CD rat assessed as reduction in serum sterol level at 0.3% administered with chow diet after 5 days relative to control.

In the case of `CCOP(=O)(OCC)C(Oc1ccc(Cl)cc1)(C(=O)OC)c1ccc(Oc2ccc(Cl)cc2)cc1` (stereo not given), the Activity with Rattus norvegicus [1] is 23%; in the experiment on Rattus norvegicus [2] it was 43%; in the experiment on Rattus norvegicus [3], 27%; in the experiment with Rattus norvegicus [4], 18%; with Rattus norvegicus [5] it was 44%; in the experiment on Rattus norvegicus [6] it was 60%.
On to `O=C(O)C(Oc1ccc(F)cc1)c1ccc(Oc2ccc(Cl)cc2)cc1` (stereo not given), for which the Activity was 41% in the experiment with Rattus norvegicus [1]; 29% with Rattus norvegicus [2]; 28% in the experiment on Rattus norvegicus [3]; 20% with Rattus norvegicus [4]; 48% with Rattus norvegicus [5]; 58% in the experiment with Rattus norvegicus [6].
Consider `COC(=O)C(Oc1cc(C(C)(C)C)cc(C(C)(C)C)c1)c1ccc(Oc2ccc(Cl)cc2)cc1` (stereo not given), for which the Activity in the experiment on Rattus norvegicus [1] was -30%; with Rattus norvegicus [2] it was -6%; in the experiment on Rattus norvegicus [3] it was -12%; in the experiment with Rattus norvegicus [4] it was 23%; in the experiment with Rattus norvegicus [5] it was -7%; in the experiment on Rattus norvegicus [6], 7%.
On to `COC(=O)C(Oc1ccc2ccc(=O)oc2c1)c1ccc(Oc2ccc(Cl)cc2)cc1` (stereo not given), for which the Activity in the experiment on Rattus norvegicus [1] is recorded as -5%; with Rattus norvegicus [2] it was -4%; with Rattus norvegicus [3], 7%; in the experiment on Rattus norvegicus [4] it was 4%; in the experiment on Rattus norvegicus [5], -23%; in the experiment with Rattus norvegicus [6] it was -16%.
Turning to `COC(=O)C(Oc1ccc(Cl)c2cccnc12)c1ccc(Oc2ccc(Cl)cc2)cc1` (stereo not given), the Activity is 4% with Rattus norvegicus [1]; 5% in the experiment on Rattus norvegicus [2]; 4% with Rattus norvegicus [3]; -3% in the experiment on Rattus norvegicus [4]; 4% in the experiment with Rattus norvegicus [5]; 5% with Rattus norvegicus [6].
For `COC(=O)C(Oc1ccc(Cl)cc1)c1ccc(Oc2ccc(Cl)c3ccccc23)cc1` (stereo not given), the Activity with Rattus norvegicus [1] came to 6%; in the experiment on Rattus norvegicus [2] it was 23%; with Rattus norvegicus [3], 17%; with Rattus norvegicus [4] it was 33%; in the experiment on Rattus norvegicus [5], 12%; in the experiment with Rattus norvegicus [6], 38%.
On to `COC(=O)C(Oc1ccc(C(C)(C)C)cc1)c1ccc(Oc2cccc(C(F)(F)F)c2)cc1` (stereo not given), for which the Activity with Rattus norvegicus [1] is reported as 12%; in the experiment with Rattus norvegicus [2] it was 26%; in the experiment on Rattus norvegicus [3], 35%; with Rattus norvegicus [4], 52%; with Rattus norvegicus [5] it was 70%; with Rattus norvegicus [6], 77%.
Turning to `COC(=O)C(Oc1ccc(Cl)cc1)c1ccc(Sc2ccccc2)cc1` (stereo not given), the Activity was 6% in the experiment with Rattus norvegicus [1]; 6% with Rattus norvegicus [2]; 6% in the experiment on Rattus norvegicus [3]; 41% in the experiment with Rattus norvegicus [4]; 47% in the experiment on Rattus norvegicus [5]; 30% in the experiment on Rattus norvegicus [6].
Take `COC(=O)C(Oc1ccc(F)cc1)c1ccc(Sc2ccc(Cl)cc2)cc1` (stereo not given): the Activity in the experiment on Rattus norvegicus [1] stood at 21%; in the experiment on Rattus norvegicus [2], 22%; with Rattus norvegicus [3], 23%; in the experiment with Rattus norvegicus [4], 1%; with Rattus norvegicus [5], 18%; with Rattus norvegicus [6] it was 36%.
With `COC(=O)C(C)(Oc1ccc(Cl)cc1)c1ccc(Oc2ccc(Cl)cc2)cc1` (stereo not given), the Activity in the experiment with Rattus norvegicus [1] worked out at 9%; in the experiment on Rattus norvegicus [2], 39%; with Rattus norvegicus [3], 14%; in the experiment on Rattus norvegicus [4], 39%; in the experiment on Rattus norvegicus [5] it was 44%; with Rattus norvegicus [6] it was 63%.
On to `CCOC(=O)C(C)(C)Oc1ccc(Cl)cc1` [CLOFIBRATE], for which the Activity worked out at 0% in the experiment with Rattus norvegicus [2], 58% in the experiment with Rattus norvegicus [7], 19% in the experiment with Rattus norvegicus [8] and 30% in the experiment with Rattus norvegicus [6].
Take `O=C(O)C(Oc1cccc(C(F)(F)F)c1)c1ccc(Cl)cc1` (stereo not given) [METAGLIDASEN]: the Activity was 25% with Rattus norvegicus [1]; 26% in the experiment with Rattus norvegicus [2]; 14% in the experiment on Rattus norvegicus [3]; 14% in the experiment on Rattus norvegicus [4]; 10% with Rattus norvegicus [5]; 49% in the experiment on Rattus norvegicus [6].
